Pemphigus Ab inh – inhibitors of pemphigus antibody binding to human desmoglein-3; P32926; DSG3-coupled beads, scFv-anti-DSG3-GFP binding, flow cytometry; stronger effect = lower value; binding (percent of control), % at 10 µM; actives 0.48% (n = 310,000);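 active = binding more than 3 SD below its plate's average and above zero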;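 also: hits lower antibody fragment binding to DSG3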
MEKK2 mut-MEK5 – signal of MEK5 binding to mutant human MEKK2 PB1 domain. bead flow cytometry, Alexa488-MEK5 binding to MEKK2 mutant. percent response, % at 10 µM. actives 0.35% (n = 290,000). AID 1530; in the data active = percent response above about 24%, passing the limit was not always enough
UBC13 polyUb – inhibitors of human UBC13 polyubiquitin chain formation | TR-FRET | inhibition, % at 20 µM | actives 0.47% (n = 330,000); in the data active = inhibition above about 45%, passing the limit was not always enough
MEKK2wt PB1 HTS – raises or lowers MEK5 binding to wildtype human MEKK2 PB1 domain | AID 1531 | actives 1.1% (n = 290,000) | binding response (% of control), % at 10 µM | bead flow cytometry, Alexa488-MEK5 binding to MEKK2 WT; actives lie on both sides | Q9Y2U5; in the data active = binding response below about 67% or above about 130%
MEKK3 PB1 HTS – modulators (inhibitors or enhancers) of MEK5 binding to human MEKK3 PB1 domain; bead-based flow cytometry, Alexa488-MEK5 binding to MEKK3; actives lie on both sides; 0 = blocked by unlabeled MEK5, 100 = vehicle; binding response (% of control), % at 10 µM; actives 1.4% (n = 290,000);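 active = binding response more than 3 SD above or below the average of its plate-row segment, actives on both sides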;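 also: Alexa488 bead fluorescence after subtracting the streptavidin-only scavenger bead signal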
Apaf-1 inh – blocks human Apaf-1 apoptosome activity. O14727. reconstituted apoptosome caspase-3 activity, DEVD-Rh110 fluorescence. inhibition, % at 20 µM. actives 0.71% (n = 330,000). AID 489030; active = inhibition of at least 40% at 20 µM;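 also: plate controls were DMSO wells for no effect and DEVD-CHO caspase inhibitor wells for full effect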
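Material: reconstituted apoptosome with Apaf-1, cytochrome c, caspase-9, procaspase-3, dATP; medium: pH 7.5 Hepes buffer with CHAPS, BSA, DTT; also added: cytochrome c and DEVD-Rh110 substrate; timing: 30 min plus 50 min, RT; signal: Rh110 fluorescence intensity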
MEKK2wt confirm – raises or lowers MEK5 binding to wildtype human MEKK2, retest | shares compounds with MEKK3 PB1 HTS | bead flow cytometry, Alexa488-MEK5 binding to MEKK2 WT; actives lie on both sides | binding response (% of control), % at 10 µM | actives 2.4% (n = 5,900) | AID 1892; in the data active = binding response below about 16% or above about 210%; inactive = in between
MEKK2mut confirm – signal of MEK5 binding to mutant human MEKK2, retest; bead flow cytometry, Alexa488-MEK5 binding to MEKK2 mutant; percent response, % at 10 µM; actives 2% (n = 5,900); shares compounds with MEKK3 PB1 HTS; in the data active = percent response mostly above about 71%, no sharp cut-off; inactive = mostly below about 38%;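 also: higher means compound restores mutant binding toward wildtype level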
MEKK3-MEK5 inh – MEKK3-MEK5 PB1 inhibition, single concentration confirmation; shares compounds with MEKK3 PB1 HTS; bead flow cytometry, Alexa488-MEK5 binding to MEKK3; stronger effect = lower value; binding response (% of control), % at 10 µM; actives 1.8% (n = 5,900);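 active = binding response below 72% of control, or above a set upper limit, though filed actives all read lower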;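 also: 100% = DMSO only wells and 0% = binding blocked by excess unlabeled MEK5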
Starred values were filed as active, the others as inactive; x = no result shown; [ ] = dose if it differs, or a comment. Shown are actives, neighbours in structure and some others; about 3.2% of the full set was active somewhere.

SMILES	Pemphigus Ab inh	MEKK2 mut-MEK5	UBC13 polyUb	MEKK2wt PB1 HTS	MEKK3 PB1 HTS	Apaf-1 inh	MEKK2wt confirm	MEKK2mut confirm	MEKK3-MEK5 inh
CC(=O)c1cccc(N(C(=O)Cn2nnc3ccccc32)C(C(=O)NCc2ccccc2)c2ccccn2)c1 (stereo unspecified)	102	2	-3	105	130*	16	94	4	97
COCCCn1c(=O)c2sccc2n(Cc2ccccc2)c1=O	93	2	10	98	103	-5	x	x	x
O=c1ccn2c(n1)SC(c1ccccc1)C2 (stereo unspecified)	100	x	x	x	x	x	x	x	x
Cc1ccc(/C=C/c2onc(C)c2S(=O)(=O)N2CCC(C(=O)N3CCCCC3)CC2)cc1	103	0	4	96	98	29	x	x	x
CC12CCC(=O)N1C(C(=O)Nc1cc(S(=O)(=O)N3CCCCCC3)ccc1OCC(F)(F)F)CS2 (stereo unspecified)	108	-1	-4	97	93	27	x	x	x
CC(C)(C)c1cc[n+](/C(C(=S)NC2CC2)=C(/[O-])c2ccc(Cl)s2)cc1	x	-2	-14	80	81*[inhibitor]	5	95	-7	97
CCOC(=O)Cc1csc(NC(=O)COc2ccc(N(C)S(=O)(=O)c3ccc(C)cc3)cc2)n1	x	9	8	116	128*	15	104	3	107
COc1cc(S(=O)(=O)N(Cc2cccnc2)Cc2ccco2)ccc1-n1cnnn1	94	-12	-6	86	80*[inhibitor]	26	149	28	111
CCN(CC)c1ccc(C(=O)Nn2cnc3ccccc3c2=O)cc1	88	4	14	104	105	5	x	x	x
Cc1ccc2nc3n(c(=O)c2c1)-c1ccccc1C(=O)NC3Cc1ccccc1 (stereo unspecified)	x	x	13	x	x	5	x	x	x
COCCN(C(=O)COC(=O)C1CCCCC1)c1c(N)n(Cc2ccccc2)c(=O)[nH]c1=O	98	x	x	x	x	x	x	x	x
Cn1nc(-c2ccc(C(=O)Nc3cccc(Cl)c3)cc2)c2ccccc2c1=O	90	-26	2	1.0*[inhibitor]	34*[inhibitor]	22	87	-1	92
CCc1ccccc1NC(=O)CN(C)C(=O)Cn1ncc(Cl)c(Cl)c1=O	103	1	x	108	133*	x	106	0	106
CC1=CC(C)(C)C(C(=O)O)C(C(=O)O)C1 (stereo unspecified)	96	10	-9	136*	141*	11	112	19	88
O=C(N/N=C/c1ccncc1)c1cccc(N/N=C/c2ccncc2)c1	103	-1	-3	100	98	-13	x	x	x
O=[N+]([O-])c1ccc(O)c(C=Nc2ccc3oc(Cc4ccc(Cl)cc4)nc3c2)c1	x	174*	0	106	134*	-3	93	-4	104
O=c1cc(-c2ccccc2)oc2ccc(Cl)cc12	88	x	x	x	x	x	x	x	x
Cc1nn(Cc2ccccc2)c(Cl)c1C(=O)OCC(=O)NC(=O)NC12CC3CC(CC(C3)C1)C2	100	1	7	106	145*	13	98	-7	101
Cc1ccc(N2CC(C(=O)Nc3nnc(SCC(=O)N4CCOCC4)s3)CC2=O)cc1 (stereo unspecified)	103	6	5	101	100	7	x	x	x
O=c1[nH]c2cc3c(cc2cc1CN(CCO)S(=O)(=O)c1ccccc1)OCCO3	98	23	5	111	130*	-4	102	5	101
COc1ccc(N2CCN(C(=O)COC(=O)/C=C/c3ccc(C(F)(F)F)cc3)CC2)cc1	95	x	-8	x	x	8	x	x	x
Cc1ccc(-c2cc3nc(-c4ccc(Br)cc4)cc(N)n3n2)cc1	105	2	-9	121	134*	-3	100	1	102
COc1ccc(/C=N/NC(=O)c2ccncc2)cc1OC	x	-4	-5	96	100	-4	x	x	x
O=S(=O)(Cc1ccccc1)N1CCNCC1	95	-1	5	100	103	0	x	x	x
CCc1nnc(NC(=O)c2ccc(S(=O)(=O)N(C)Cc3ccccc3)cc2)o1	106	9	-22	104	102	-2	x	x	x
SMILES	Pemphigus Ab inh	MEKK2 mut-MEK5	UBC13 polyUb	MEKK2wt PB1 HTS	MEKK3 PB1 HTS	Apaf-1 inh	MEKK2wt confirm	MEKK2mut confirm	MEKK3-MEK5 inh
OC1(c2cccc(C(F)(F)F)c2)CCN(CCN2CCCCC2)CC1	109	16	7	140*	109	4	137	31	106
CN1CCN(CC(=O)Nc2nc(-c3c[nH]c4ccccc34)cs2)CC1	x	29	26	145*	102	4	161	45	93
CC(/C=N\NC(=O)CN1CCN(S(=O)(=O)c2ccc(C)cc2)CC1)=C\c1ccccc1	111	0	x	107	132*	x	99	-2	106
CCCn1c(-c2cccc([N+](=O)[O-])c2)nc2c1c(=O)[nH]c(=O)n2Cc1ccccc1	95	-2	9	97	70*[inhibitor]	2	105	12	109
COc1ccc(C(C)C)cc1S(=O)(=O)N1CCN(C)CC1	98	10	0	133	133*	1	112	3	107
COc1ccc(NC(=O)Nc2nc3c(s2)CCCC3)cc1	99	2	6	109	136*	16	107	11	105
O=C(Nc1nc(-c2ccc(F)cc2)cs1)c1ccc(N2C(=O)CCC2=O)cc1	95	-7	9	79	74*[inhibitor]	7	93	-2	90
CSc1nc(-c2ccccc2)nn1C(=O)c1ccccc1	91	x	6	x	x	5	x	x	x
COc1ccc(OC)c(-n2c(N)c(C(=O)NCC3CCCO3)c3nc4ccccc4nc32)c1 (stereo unspecified)	106	4	x	101	104	x	x	x	x
COCCN1C(=O)Cc2c1nc(N)c1c(N)nc(N3CCN(c4ccc(F)cc4)CC3)c(C#N)c21	99	-44	0	96	92	10	x	x	x
Cc1cc(-c2nnc3n2N=C(c2ccc(-c4ccccc4)cc2)CS3)n[nH]1	102	-3	2	88	100	37	x	x	x
CCS(=O)(=O)N1CCC(C(=O)NCCC2=CCCCC2)CC1	105	-6	-3	79	73*[inhibitor]	-23	96	-3	100
Cn1c(SCC(=O)Nc2cccnc2Cl)nnc1-c1ccco1	113	x	-3	x	x	4	x	x	x
CCOc1ccc(C(=O)Nc2ccc3nc(N4CCN(CC)CC4)cc(C)c3c2)cc1	116	17	13	148*	108	20	143	21	106

Screens deposited in PubChem BioAssay by several laboratories.
